Test results published in ChEMBL document CHEMBL4715819, “Bicyclic Helical Peptides as Dual Inhibitors Selective for Bcl2A1 and Mcl-1 Proteins” (J Med Chem, 2018).
Active and inactive are the calls of the source. The rule behind the calls is not given here. Positions of bridges follow the written chain, without caps; N, C: chain ends. Non-standard residues stand in square brackets, D forms with d. Residues, ends and D or L forms follow the SMILES beside them. ξ: configuration not given here. *: point of attachment. S5 = C=CCCC[C@](C)(N)C(=O)O; Acryloyl = C=CC(=O)*; Propionyl = CCC(=O)*; ξDap = NCC(N)C(=O)O

Legend:
[1] = molecular target: Bcl-2-like protein 1 (Homo sapiens) (UniProt Q07817); assay: Binding affinity to human Bcl-xL incubated for 2 hrs by FBid based competitive FP assay
Bcl-2-like protein 1 (Homo sapiens), sequence (Q07817 whole entry): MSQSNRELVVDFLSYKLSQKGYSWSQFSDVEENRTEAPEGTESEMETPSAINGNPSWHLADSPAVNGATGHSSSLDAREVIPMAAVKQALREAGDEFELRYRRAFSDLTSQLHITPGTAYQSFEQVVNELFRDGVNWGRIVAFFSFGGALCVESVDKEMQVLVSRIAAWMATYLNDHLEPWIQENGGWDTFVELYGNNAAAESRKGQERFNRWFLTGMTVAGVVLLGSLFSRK

[2] = molecular target: T1, Bcl-2-related protein A1 (Homo sapiens) (UniProt Q16548); assay: Covalent binding affinity to Bcl2A1 in human U937 cells at 0.1 to 50 uM incubated for 24 hrs by Western blot analysis; details: U-937, dose 0.1-50 µM
T1 sequence (whole entry): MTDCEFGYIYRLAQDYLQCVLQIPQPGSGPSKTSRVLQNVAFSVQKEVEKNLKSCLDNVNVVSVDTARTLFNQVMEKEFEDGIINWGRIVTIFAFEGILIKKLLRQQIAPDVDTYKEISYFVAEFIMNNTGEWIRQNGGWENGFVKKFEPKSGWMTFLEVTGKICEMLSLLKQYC

[3] = molecular target: T2, Induced myeloid leukemia cell differentiation protein Mcl-1 (Homo sapiens, UniProt Q07820); assay: Binding affinity to human Mcl1 incubated for 2 hrs by FBid based competitive FP assay
T2 sequence (Q07820 whole entry): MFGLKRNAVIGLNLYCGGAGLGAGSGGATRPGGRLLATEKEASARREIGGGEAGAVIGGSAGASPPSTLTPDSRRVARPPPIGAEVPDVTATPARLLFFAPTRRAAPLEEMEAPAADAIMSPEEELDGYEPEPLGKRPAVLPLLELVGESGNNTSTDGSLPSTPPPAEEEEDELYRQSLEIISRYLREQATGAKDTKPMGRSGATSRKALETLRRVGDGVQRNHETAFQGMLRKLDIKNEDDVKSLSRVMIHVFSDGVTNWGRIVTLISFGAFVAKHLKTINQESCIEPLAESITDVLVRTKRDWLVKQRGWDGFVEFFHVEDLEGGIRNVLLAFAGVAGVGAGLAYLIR

[4] = molecular target: Apoptosis regulator Bcl-2 (Homo sapiens) (UniProt P10415); assay: Binding affinity to human Bcl2 incubated for 2 hrs by FBid based competitive FP assay
Apoptosis regulator Bcl-2 (Homo sapiens), sequence (P10415 whole entry): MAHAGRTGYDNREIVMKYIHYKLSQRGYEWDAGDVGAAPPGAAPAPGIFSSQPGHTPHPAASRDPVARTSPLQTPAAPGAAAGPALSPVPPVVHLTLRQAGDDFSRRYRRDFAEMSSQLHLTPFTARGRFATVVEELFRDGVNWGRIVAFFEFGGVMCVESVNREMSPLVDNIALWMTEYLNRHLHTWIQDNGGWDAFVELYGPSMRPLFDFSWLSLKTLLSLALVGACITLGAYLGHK

Bcl-2-related protein A1 [5] = molecular target: T3, Bcl-2-related protein A1 (Homo sapiens, UniProt Q16548); assay: (§1) Binding affinity to human Bcl2A1 incubated for 2 hrs by FBid based competitive FP assay
T3 sequence (Q16548 whole entry): T1 sequence (whole entry)

[6] = molecular target: T1, Bcl-2-related protein A1 (Homo sapiens); assay: Covalent binding affinity to human Bcl2A1 assessed as Kinact/Ki ratio by FBid based FP assay
[7] = molecular target: T1, Bcl-2-related protein A1 (Homo sapiens); assay: Covalent binding affinity to human Bcl2A1 incubated for 2 hrs by SDS-PAGE electrophoresis
Bcl-2-related protein A1 [8] = molecular target: T3, Bcl-2-related protein A1; assay: Covalent binding affinity to human Bcl2A1 by FBid based FP assay
[9] = molecular target: T1, Bcl-2-related protein A1 (Homo sapiens); assay: Covalent binding affinity to human Bcl2A1 incubated for 2 hrs by in presence of trypsin by MS/MS analysis
How it was run: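 A1 at 1 μM incubated with peptide at 10 μM, 2 h, in pH 7.2 buffer. Intact conjugate mass checked by MS. The conjugate gel band was trypsin-digested and the Cys55-bearing A1 fragment with bound peptide identified by mass spectrometry.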

[10] = molecular target: T1, Bcl-2-related protein A1 (Homo sapiens); assay: Covalent binding affinity to human Bcl2A1 assessed as inactivation constant by FBid based FP assay
[11] = molecular target: T4, Bcl-2-like protein 2 (Homo sapiens) (UniProt Q92843); assay: Binding affinity to human Bcl-w incubated for 2 hrs by FBid based competitive FP assay
T4 sequence (whole entry): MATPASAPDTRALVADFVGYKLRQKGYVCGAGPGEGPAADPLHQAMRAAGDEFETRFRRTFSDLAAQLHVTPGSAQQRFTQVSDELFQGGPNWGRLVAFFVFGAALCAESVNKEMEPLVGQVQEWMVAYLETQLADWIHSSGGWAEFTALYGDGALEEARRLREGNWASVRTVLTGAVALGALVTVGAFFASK

[12] = molecular target: T2, Induced myeloid leukemia cell differentiation protein Mcl-1; assay: Binding affinity to human Mcl1 by FBid based FP assay
[13] = molecular target: Induced myeloid leukemia cell differentiation protein Mcl-1/Bcl-2-like protein 11 (Homo sapiens) (UniProt Q07820+O43521); assay: Inhibition of Mcl1-Bim interaction in human SK-MEL-28 cells at 30 uM incubated for 24 hrs by immunoprecipitation assay; format: cell-based
Induced myeloid leukemia cell differentiation protein Mcl-1/Bcl-2-like protein 11 (Homo sapiens), sequence (O43521 whole entry, looked up): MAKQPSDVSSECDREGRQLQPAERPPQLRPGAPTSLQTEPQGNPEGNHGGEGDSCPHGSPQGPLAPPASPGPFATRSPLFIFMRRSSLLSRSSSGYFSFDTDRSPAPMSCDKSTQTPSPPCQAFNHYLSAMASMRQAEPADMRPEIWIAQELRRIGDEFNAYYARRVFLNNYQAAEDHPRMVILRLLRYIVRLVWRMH
Induced myeloid leukemia cell differentiation protein Mcl-1/Bcl-2-like protein 11 (Homo sapiens), sequence (Q07820 whole entry, looked up): as the sequence (Q07820 whole entry) above

SK-MEL-28 [14] = assay: Toxicity in human SK-MEL-28 cells at 50 uM incubated for 30 mins by LDH release assay; format: cell-based; details: sk-mel-28, 0.5 h
SK-MEL-28 [15] = assay: Cytotoxicity in human SK-MEL-28 cells assessed as reduction in cell viability incubated for 48 hrs by MTT assay; format: functional, cell-based
How it was run: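 SK-MEL-28 cells grown in DMEM with 10% FBS and penicillin/streptomycin. Peptide applied over a concentration series for 48 h. Viability read by MTT, and IC50 taken from the dose–response.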

[16] = molecular target: T1, Bcl-2-related protein A1 (Homo sapiens); assay: as §1
[17] = molecular target: Bcl-2-like protein 11/Bcl-2-related protein A1 (Homo sapiens) (UniProt O43521+Q16548); assay: Inhibition of Bcl2A1-Bim interaction in human SK-MEL-28 cells at 30 uM incubated for 24 hrs by immunoprecipitation assay; format: cell-based
Bcl-2-like protein 11/Bcl-2-related protein A1 (Homo sapiens), sequence (O43521 whole entry, looked up, one chain of several): as the sequence (O43521 whole entry, looked up) above

SK-MEL-28 [18] = assay: Synergistic cytotoxicity in human SK-MEL-28 cells assessed as reduction in cell viability at 1.25 to 30 uM incubated for 48 hrs in presence of etoposide by MTT assay; format: functional, cell-based; details: dose 1.25-30 µM

In the case of `C=CC(=O)NCC1NC(=O)[C@@](C)(NC(C)=O)CCC/C=C/CCC[C@@](C)(C(=O)N[C@@H](CCC(=O)O)C(=O)N[C@@H](CC(C)C)C(=O)N[C@@H](CCCNC(=N)N)C(=O)N[C@H]2CCCCNC(=O)C[C@@H](C(=O)N[C@@H](Cc3ccccc3)C(N)=O)NC(=O)[C@H](CC(=O)O)NC(=O)CNC(=O)[C@H]([C@@H](C)CC)NC2=O)NC(=O)[C@H](C)NC(=O)[C@H]([C@@H](C)CC)NC1=O` (some centres undefined) (Ac-[S5][ξDap](Acryloyl)IA[S5]ELRKIGDDF-NH2; staple (E) 1-5; lactam 9-13), the Activity [1] is reported as “inactive”, the Activity [2] is reported as “Active” and the IC50 [3] is reported as 0.0292 µM. For the same compound, the Activity [4] was “inactive”, the IC50 (Bcl-2-related protein A1 [5]) was 0.0066 µM and the Ratio [6] was 399 mM⁻¹ s⁻¹. The Activity [7] was “Active”, the Ki (Bcl-2-related protein A1 [8]) was 0.01 µM and the Activity [9] was “Active”. For the same compound, the Kinact [10] was 0.00367 s⁻¹ and the Activity [11] was “inactive”.
In the case of `C=CC(=O)NCC1NC(=O)[C@@](C)(NC(C)=O)CCC/C=C/CCC[C@@](C)(C(=O)N[C@@H](CCC(=O)O)C(=O)N[C@@H](CC(C)C)C(=O)N[C@@H](CCCNC(=N)N)C(=O)N[C@@]2(C)CCC/C=C/CCC[C@@](C)(C(=O)N[C@@H](Cc3ccccc3)C(N)=O)NC(=O)[C@H](CC(=O)O)NC(=O)CNC(=O)[C@H]([C@@H](C)CC)NC2=O)NC(=O)[C@H](C)NC(=O)[C@H]([C@@H](C)CC)NC1=O` (some centres undefined) (Ac-[S5][ξDap](Acryloyl)IA[S5]ELR[S5]IGD[S5]F-NH2; staple (E) 1-5, 9-13), the Activity [1] is reported as “inactive”, the Activity [2] is reported as “Active” and the IC50 [3] is reported as 0.0516 µM. For the same compound, the Activity [4] was “inactive”, the IC50 (Bcl-2-related protein A1 [5]) was 0.0134 µM and the Ratio [6] was 16.2 mM⁻¹ s⁻¹. For the same compound, the Ki (Bcl-2-related protein A1 [8]) was 0.133 µM, the Kinact [10] was 0.00224 s⁻¹ and the Activity [11] was “inactive”.
In the case of `C=CC(=O)NCC1NC(=O)[C@@](C)(NC(C)=O)CCC/C=C/CCC[C@@](C)(C(=O)N[C@@H](CC(C)C)C(=O)N[C@@H](CC(C)C)C(=O)N[C@@H](CCCNC(=N)N)C(=O)N[C@H]2CCCCNC(=O)C[C@@H](C(=O)N[C@@H](Cc3ccccc3)C(N)=O)NC(=O)[C@H](CC(=O)O)NC(=O)CNC(=O)[C@H]([C@@H](C)CC)NC2=O)NC(=O)[C@H](C)NC(=O)[C@H]([C@@H](C)CC)NC1=O` (some centres undefined) (Ac-[S5][ξDap](Acryloyl)IA[S5]LLRKIGDDF-NH2; staple (E) 1-5; lactam 9-13), the Activity [10] is reported as “Active”.
In the case of `CCC(=O)NCC1NC(=O)[C@@](C)(NC(C)=O)CCC/C=C/CCC[C@@](C)(C(=O)N[C@@H](CCC(=O)O)C(=O)N[C@@H](CC(C)C)C(=O)N[C@@H](CCCNC(=N)N)C(=O)N[C@H]2CCCCNC(=O)C[C@@H](C(=O)N[C@@H](Cc3ccccc3)C(N)=O)NC(=O)[C@H](CC(=O)O)NC(=O)CNC(=O)[C@H]([C@@H](C)CC)NC2=O)NC(=O)[C@H](C)NC(=O)[C@H]([C@@H](C)CC)NC1=O` (some centres undefined) (Ac-[S5][ξDap](Propionyl)IA[S5]ELRKIGDDF-NH2; staple (E) 1-5; lactam 9-13), the Activity [2] is reported as “inactive”, the Activity [12] is reported as “Active” and the Activity [7] is reported as “inactive”.
For `CCC(=O)NCC1NC(=O)[C@@](C)(NC(C)=O)CCC/C=C/CCC[C@@](C)(C(=O)N[C@@H](CC(C)C)C(=O)N[C@@H](CC(C)C)C(=O)N[C@@H](CCCNC(=N)N)C(=O)N[C@H]2CCCCNC(=O)C[C@@H](C(=O)N[C@@H](Cc3ccccc3)C(N)=O)NC(=O)[C@H](CC(=O)O)NC(=O)CNC(=O)[C@H]([C@@H](C)CC)NC2=O)NC(=O)[C@H](C)NC(=O)[C@H]([C@@H](C)CC)NC1=O` (some centres undefined) (Ac-[S5][ξDap](Propionyl)IA[S5]LLRKIGDDF-NH2; staple (E) 1-5; lactam 9-13), the Activity [1] was “inactive”, the inhibition [13] was “Active” and the Activity [3] was “Active”. For the same compound, the Activity (SK-MEL-28 [14]) was “Non-Toxic”, the Activity (SK-MEL-28 [15]) was “Dose-dependent effect” and the IC50 (SK-MEL-28 [15]; SK-MEL-28, 48 h) was 8.8 µM. For the same compound, the Activity [16] was “Active”, the inhibition [17] was “Active” and the Activity (SK-MEL-28 [18]) was “Active”. The Activity [11] was “inactive”.
